Data as given in ChEMBL document CHEMBL2034823, “Synthesis and antiviral activity of certain second generation methylenecyclopropane nucleosides” (Bioorg Med Chem, 2012).

Columns and labels:
[1] = Cytotoxicity against human BCBL1 cells after 7 days by Cell-Titer Glo assay; assay type: cell-based
Outline: (§1)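 Uninfected Akata, BCBL1, HSB-2 or MOLT-3 cells incubated with compound for seven days under the matching antiviral-assay conditions. CellTiter-Glo added and luminescence read. CC50 is the concentration reducing cell number by 50%.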

Human betaherpesvirus 5 = assay: Antiviral activity against HCMV infected in human HFF cells assessed as reduction in cytopathic effect after 8 days by plaque reduction assay; assay type: functional, organism-based; conditions: Human betaherpesvirus 5, HFF, 192 h
Outline: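 HFF monolayers seeded 2 days ahead and infected with AD169 at about 30 plaques per well, with 1 h adsorption. Compound was then added in MEM with 2% FBS, L-glutamine, penicillin, gentamycin and pooled human gamma globulin. After 8 days, neutral red stain and plaque counts by stereomicroscope. EC50 interpolated. Duplicate wells.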

[2] = Cytotoxicity against human HFF cells after 3 to 8 days by crystal voilet staining; assay type: cell-based
Outline: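 Uninfected HFF cells exposed to the same concentrations as in the CPE assays (3 days for HSV, 7 for VZV, […]). Stained with crystal violet. CC50 is the concentration reducing cell number by 50%. Duplicate wells.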

Human alphaherpesvirus 3 = assay: Antiviral activity against VZV infected in human HFF cells assessed as reduction in cytopathic effect after 7 days by crystal violet staining; assay type: functional, organism-based; conditions: Human alphaherpesvirus 3, HFF, 168 h
[3] = Antiviral activity against HHV-6A infected in human HSB2 cells assessed as reduction in viral DNA after 7 days by hybridization assay; assay type: functional, cell-based, Human herpesvirus 6A; conditions: Human betaherpesvirus 6A, HSB2, 168 h
Outline: (§2)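 Compound serially diluted in medium. Uninfected HSB-2 cells were infected with HHV-6A (GS)-infected HSB-2 cells, and Molt-3 cells with HHV-6B (Z29)-infected Molt-3 cells. Incubation 7 days at 37 °C. Lysis in 4.5 M NaCl/1.2 M NaOH, then transfer to nylon membrane. Viral DNA quantified by digoxigenin-probe hybridization and EC50 calculated. Duplicate wells.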

Human alphaherpesvirus 1 = assay: Antiviral activity against HSV-1 infected in human HFF cells assessed as reduction in cytopathic effect after 3 days by crystal violet staining; assay type: functional, organism-based; conditions: Human alphaherpesvirus 1, HFF, 72 h
Outline: (§3)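 Compound diluted over HFF monolayers, then HSV-1 (E-377) or HSV-2 (MS) added at MOI about 0.01 PFU/cell. Held 3 days in humidified 5% CO2. Stained 4 h with 0.1% crystal violet in formalin, rinsed, dried 24 h, and absorbance read at 595 nm. EC50 is 50% CPE reduction. Duplicate wells.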

[4] = Antiviral activity against HHV-6B infected in human Molt3 cells assessed as reduction in viral DNA after 7 days by hybridization assay; assay type: functional, cell-based, Human herpesvirus 6B; conditions: Human betaherpesvirus 6B, MOLT-3, 168 h; outline: as §2
Human alphaherpesvirus 2 = assay: Antiviral activity against HSV-2 infected in human HFF cells assessed as reduction in cytopathic effect after 3 days by crystal violet staining; assay type: functional, organism-based; conditions: Human alphaherpesvirus 2, HFF, 72 h; outline: as §3
[5] = Cytotoxicity against human Akata cells after 7 days by Cell-Titer Glo assay; assay type: cell-based; outline: as §1
Human gammaherpesvirus 8 = assay: Antiviral activity against HHV-8 infected in human BCBL1 cells assessed as reduction in viral DNA after 7 days by qPCR analysis; assay type: functional, organism-based; conditions: Human gammaherpesvirus 8, BCBL1, 168 h
Outline: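 BCBL1 cells kept in RPMI 1640 with 10% FBS, penicillin, gentamycin and L-glutamine. Lytic infection induced with phorbol 12-myristate 13-acetate, then cells added to triplicate compound dilutions. Incubation 7 days at 37 °C in humidified CO2. EC50 is the concentration halving viral DNA accumulation.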

[6] = Cytotoxicity against human MOLT3 cells after 7 days by Cell-Titer Glo assay; assay type: cell-based, MOLT-3; outline: as §1
[7] = Cytotoxicity against human HSB2 cells after 7 days by Cell-Titer Glo assay; assay type: cell-based, CCRF-HSB-2; outline: as §1
Human gammaherpesvirus 4 = assay: Antiviral activity against EBV Akata infected in human Akata cells assessed as reduction in viral DNA after 72 hrs by hybridization assay; assay type: functional, organism-based; conditions: human gammaherpesvirus 4, Akata
Outline: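 Akata cells kept in RPMI 1640 with 10% FBS, L-glutamine, penicillin and gentamicin. Latent infection was switched to productive by adding goat anti-human IgG, and cells were seeded into compound dilutions made in growth medium. After 72 h the DNA was denatured and blotted onto nylon membrane. Viral DNA was measured with a digoxigenin-labeled probe plus anti-hapten antibody. EC50 is the concentration halving viral DNA. Duplicate wells.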

| IC50 (Human betaherpesvirus 5) | IC50 (Human alphaherpesvirus 3) | IC50 [3] | IC50 (Human alphaherpesvirus 1) | IC50 [4] | IC50 (Human alphaherpesvirus 2) | IC50 (Human gammaherpesvirus 8) | IC50 (Human gammaherpesvirus 4) | SMILES | CC50 at 168 h [1] | CC50 [2] | CC50 at 168 h [5] | CC50 at 168 h [6] | CC50 at 168 h [7] |
| --- | --- | --- | --- | --- | --- | --- | --- | --- | --- | --- | --- | --- | --- |
| 20 µM | > 60 µM | > 20 µM | > 300 µM | 11 µM | > 300 µM | > 20 µM | > 20 µM | CCCCCCCCSc1nc(N)nc2c1ncn2/C=C1/CC1(CO)CO | > 20 µM | > 300 µM | > 20 µM | > 20 µM | 60 µM |
| > 50 µM | > 60 µM | 88 µM | > 300 µM | > 20 µM | > 300 µM | > 20 µM | 3.1 µM | Nc1nc(SCc2ccccc2)c2ncn(/C=C3/CC3(CO)CO)c2n1 | > 20 µM | > 300 µM | > 20 µM | > 20 µM | > 100 µM |
| > 300 µM | > 300 µM | > 20 µM | > 300 µM | 16 µM | > 300 µM | 30 µM | 11 µM | Nc1nc(N)c2nc[nH]c2n1 [2,6-DIAMINOPURINE] | 67 µM | > 300 µM | > 20 µM | > 20 µM | > 20 µM |
| 1.4 µM | > 100 µM | 1.3 µM | > 100 µM | 8 µM | > 100 µM | 3 µM | 45 µM | Nc1nc2c(ncn2/C=C2/CC2(CO)CO)c(=O)[nH]1 [FILOCICLOVIR] | > 20 µM | > 300 µM | > 20 µM | > 20 µM | > 20 µM |
